From ChEMBL document CHEMBL1125338, “Synthesis, chemical, and biological properties of vinylogous hydroxamic acids: dual inhibitors of 5-lipoxygenase and IL-1 biosynthesis” (J Med Chem, 1992)
pIC50: −log10 of the molar value.

What was measured:
[1] = biological target: T1, Polyunsaturated fatty acid 5-lipoxygenase (Rattus norvegicus, UniProt P12527); test: inhibitory activity against 5-lipoxygenase in rat basophilic leukemia cell line.; format: cell-based, RBL-1
T1 sequence (P12527 whole entry): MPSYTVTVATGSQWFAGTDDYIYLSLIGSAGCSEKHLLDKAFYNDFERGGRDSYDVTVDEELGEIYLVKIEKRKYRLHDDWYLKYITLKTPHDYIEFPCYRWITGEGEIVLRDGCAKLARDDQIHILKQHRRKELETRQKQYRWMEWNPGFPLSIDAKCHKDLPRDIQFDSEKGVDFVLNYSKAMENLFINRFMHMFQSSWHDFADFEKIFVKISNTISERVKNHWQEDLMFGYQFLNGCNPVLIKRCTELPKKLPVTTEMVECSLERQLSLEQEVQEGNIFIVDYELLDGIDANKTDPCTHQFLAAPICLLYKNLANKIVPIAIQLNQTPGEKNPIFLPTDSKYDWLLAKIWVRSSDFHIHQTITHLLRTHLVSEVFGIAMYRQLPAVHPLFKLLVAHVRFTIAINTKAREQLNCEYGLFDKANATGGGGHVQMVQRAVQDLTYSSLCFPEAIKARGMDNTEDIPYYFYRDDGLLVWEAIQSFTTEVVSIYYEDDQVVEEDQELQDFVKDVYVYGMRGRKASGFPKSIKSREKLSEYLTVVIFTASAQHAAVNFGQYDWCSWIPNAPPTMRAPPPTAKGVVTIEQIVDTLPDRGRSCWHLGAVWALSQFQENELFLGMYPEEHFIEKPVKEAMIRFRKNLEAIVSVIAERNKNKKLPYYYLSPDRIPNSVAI

[2] = Inhibition of IL-1 beta biosynthesis in human monocytes; format: functional, cell-based
Procedure, shortened: (§1)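 Human blood monocytes were isolated by ficoll-hypaque then elutriation and plated at 2×10^6 cells/mL in RPMI 1640 + 5% FBS. Compound in DMSO was added at 10, 3, 1, 0.3 and 0.1 μM for 1 h. Cells were then stimulated with Salmonella typhimurium LPS for about 20 h. Supernatant IL-1 was measured by ELISA and viability by MTT.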

Crotalus adamanteus [3] = test: Compound was evaluated for the inhibition of PLA2.; format: functional
[4] = biological target: Interleukin-1 beta (Homo sapiens) (UniProt P01584); test: Compound was evaluated for the inhibition of IL-1 beta release by human monocytes.
[5] = biological target: Cyclooxygenase (Bos taurus) (UniProt O62664+O62698)
[6] = biological target: T2, Polyunsaturated fatty acid 5-lipoxygenase (Rattus norvegicus) (UniProt P12527)
T2 sequence (whole entry): T1 sequence (P12527 whole entry)

Homo sapiens [7] = species on record: Homo sapiens; test: Compound was evaluated for the inhibition of,IL-1beta biosynthesis.; format: functional; procedure, shortened: as §1
Crotalus adamanteus [8] = test: Compound was evaluated for the inhibition of,PLA2.; format: functional
[9] = biological target: T2, Polyunsaturated fatty acid 5-lipoxygenase (Rattus norvegicus); test: Compound was evaluated for the inhibition of 5-LO (lipoxygenase); format: functional
Procedure, shortened: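 Enzyme source was a 1000g supernatant of homogenized RBL-1 cells, dosed to give 3300–3800 dpm net 5-HETE (9–20 μg cell protein/assay). Compound in 5% DMSO/0.2 M Tris pH 8.5 was preincubated with enzyme for 5 min at 37 °C in pH 7.0 phosphate buffer (EDTA, gelatin, glutathione, CaCl2, indomethacin). Then 0.042 mM [14C]arachidonic acid (final) was added, 2 min. Duplicates; IC50 by linear regression over three concentrations.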

[10] = biological target: T2, Polyunsaturated fatty acid 5-lipoxygenase (Rattus norvegicus); remark: listed apart in the source
Crotalus adamanteus [11] = test: Compound was evaluated for the inhibition of, PLA2.; format: functional
Homo sapiens [12] = species on record: Homo sapiens; test: Compound was evaluated for the inhibition of, IL1-beta biosynthesis.; format: functional; procedure, shortened: as §1

Sequence of Interleukin-1 beta (Homo sapiens) (P01584 whole entry, looked up): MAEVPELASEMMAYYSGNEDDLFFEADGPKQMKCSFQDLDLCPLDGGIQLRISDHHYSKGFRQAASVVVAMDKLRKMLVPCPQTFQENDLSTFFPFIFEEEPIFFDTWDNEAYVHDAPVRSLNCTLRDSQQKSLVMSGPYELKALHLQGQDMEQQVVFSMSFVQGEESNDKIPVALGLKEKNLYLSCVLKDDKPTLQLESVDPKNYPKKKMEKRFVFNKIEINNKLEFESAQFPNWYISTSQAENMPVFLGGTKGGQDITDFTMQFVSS

O=C(/C=C\N(O)Cc1ccccc1)c1ccc(-c2ccccc2)cc1
pIC50 [1]: 6.60 | pIC50 [2]: 5.44

O=C(/C=C\NOCc1ccccc1)c1ccc(-c2ccccc2)cc1
pIC50 [1]: < 4.60

CC(C)(C)C(=O)/C=C\N(O)Cc1ccccc1
pIC50 [1]: 5.30 | pIC50 [2]: < 5.00

O=C(/C=C\N(O)Cc1ccc(-c2ccccc2)cc1)c1ccsc1
pIC50 [1]: 5.52

O=C(/C=C\N(O)Cc1ccccc1)c1ccc(F)cc1
ID50 (Crotalus adamanteus [3]): > 1000 µM | ID50 [4]: 2.8 µM | ID50 [5]: > 750 µM | pIC50 [2]: 5.55

CCc1c(N(O)/C=C\C(=O)c2ccc3ccccc3c2)ccc2ccccc12
pIC50 [1]: 6.12

CN(O)/C=C\C(=O)c1ccc2ccccc2c1
pIC50 [1]: 5.74 | pIC50 [2]: < 5.00

CON(/C=C\C(=O)c1ccc(F)cc1)Cc1ccccc1
pIC50 [1]: < 4.60 | pIC50 [2]: < 5.00

O=C(/C=C\N(O)C1CCCCC1)c1ccc(F)cc1
pIC50 [1]: 6.57 | pIC50 [2]: < 5.00

O=C(/C=C\N(O)Cc1ccccc1)c1ccc([N+](=O)[O-])cc1
pIC50 [1]: 5.60 | pIC50 [2]: 5.77

CN(O)/C=C\C(=O)c1ccc(OCc2ccccc2)cc1 [listing 1 of 2 here]
pIC50 [1]: 5.96 | pIC50 [2]: < 5.00

CC(C)(C)/C(O)=C/C=N/OCc1ccccc1
pIC50 [1]: < 4.60

O=C(/C=C\N(O)Cc1ccccc1)c1ccc2ccccc2c1
pIC50 [2]: 5.27

COc1ccccc1/C(O)=C/C=N/OCc1ccccc1
pIC50 [1]: < 4.60

O=C(/C=C\N(O)Cc1ccc(-c2ccccc2)cc1)c1cccs1
pIC50 [1]: < 4.60

CN(O)/C=C\C(=O)c1ccc(-c2ccccc2)cc1
pIC50 [2]: < 5.00

CN(O)/C=C\C(=O)c1ccc(Cl)cc1
pIC50 [1]: 6.26 | pIC50 [2]: < 5.00

O=C(/C=C\N(O)Cc1ccc(-c2ccccc2)cc1)c1ccco1
pIC50 [1]: 5.51

CN(O)/C=C\C(=O)c1ccc(OCc2ccccc2)cc1 [listing 2 of 2 here]
pIC50 [1]: 5.72

COc1ccccc1C(=O)/C=C\N(Cc1ccccc1)OC
pIC50 [1]: < 4.60

O=C(/C=C\N(O)CCc1ccccc1)c1ccc(F)cc1
pIC50 [1]: 6.92 | pIC50 [2]: < 5.00

COc1ccc(C(=O)/C(=C\N(C)O)c2ccc(OC)cc2)cc1
pIC50 [1]: < 4.60

CC(=O)ON(/C=C\C(=O)c1ccc(-c2ccccc2)cc1)Cc1ccccc1
pIC50 [1]: < 4.60 | pIC50 [2]: < 5.00

O=C(/C=C\N(O)Cc1ccc(-c2ccccc2)cc1)c1ccc(F)cc1
pIC50 [1]: 5.52 | pIC50 [2]: 5.28

CC(=O)ON(C)/C=C\C(=O)c1ccc([N+](=O)[O-])cc1
pIC50 [1]: < 4.60

O=C(/C=C\N(O)Cc1ccccc1)c1ccc(Cl)c(Cl)c1
pIC50 [1]: 6.21 | pIC50 [2]: 5.44

O=C(/C=C\N(O)Cc1ccccc1)c1ccncc1
pIC50 [1]: 5.70 | pIC50 [2]: 5.05

CC(=O)ON(/C=C\C(=O)c1ccc(F)cc1)Cc1ccccc1
pIC50 [1]: < 4.60 | pIC50 [2]: < 5.00

COc1ccc2c(c1)c(CC(=O)O)c(C)n2C(=O)c1ccc(Cl)cc1
ID50 (Crotalus adamanteus [3]): > 1000 µM | ID50 [4]: > 30 µM | ID50 [6]: > 25 µM

CC(=O)ON(C)/C=C\C(=O)c1ccc(Cl)cc1
pIC50 [1]: < 4.60

CC(c1cc2ccccc2s1)N(O)C(N)=O (stereo unspecified) [ZILEUTON]
ID50 (Homo sapiens [7]): >30 µM | ID50 (Crotalus adamanteus [8]): > 1000 µM | ID50 [5]: > 750 µM

CC(=O)ON(/C=C\C(=O)c1ccc([N+](=O)[O-])cc1)Cc1ccccc1
pIC50 [1]: < 4.60 | pIC50 [2]: < 5.00

O=C(/C=C\N(O)Cc1ccc(Oc2ccccc2)cc1)C1CC1
pIC50 [1]: 5.85 | pIC50 [2]: < 5.00

C/C(=C/N(C)O)C(=O)c1ccc(OCc2ccccc2)cc1
pIC50 [1]: 5.05

O=C(/C=C\N(O)C1CCCCC1)c1ccc2ccccc2c1
pIC50 [1]: 5.59 | pIC50 [2]: < 5.00

CN(O)/C=C\C(=O)c1ccc([N+](=O)[O-])cc1
pIC50 [1]: 5.82 | pIC50 [2]: < 5.00

O=C(/C=C\N(O)c1ccccc1)c1ccc2ccccc2c1
pIC50 [1]: 6.09

O=C(/C=C\N(O)c1ccccc1)c1ccc(F)cc1
pIC50 [1]: 6.70 | pIC50 [2]: < 5.00

CN(O)/C=C(\C(=O)c1ccccc1)c1ccccc1
pIC50 [1]: < 4.60

CN(O)/C=C\C(=O)Sc1ccc2ccccc2c1
pIC50 [1]: 6.62 | pIC50 [2]: < 5.00

O=C(/C=C\N(O)Cc1ccccc1)c1ccc(Cl)cc1
ID50 (Crotalus adamanteus [3]): > 1000 µM | pIC50 [1]: 5.82 | ID50 [4]: 2.1 µM | ID50 [5]: > 750 µM | ID50 [9]: 1.5 µM | pIC50 [2]: 5.68

O=C(/C=C\N(O)Cc1ccccc1)c1c(Cl)cccc1Cl
pIC50 [1]: 5.77 | pIC50 [2]: < 5.00

O=C(/C=C\NOCc1ccccc1)c1ccc(F)cc1
pIC50 [1]: < 4.60

CC(=O)ON(C)/C=C\C(=O)c1ccc(-c2ccccc2)cc1
pIC50 [1]: < 4.60

COC(=O)/C=C\N(O)Cc1ccc(OCc2ccccc2)cc1
pIC50 [1]: 5.32

CN(O)/C=C\C(=O)c1ccc(OCc2ccccn2)cc1
pIC50 [1]: 5.00

O=C(/C=C\N(O)Cc1ccc(OCc2ccccc2)cc1)C1CC1
pIC50 [1]: 5.59

CC(=O)N(/C=C\C(=O)C(C)(C)C)OCc1ccccc1
pIC50 [1]: < 4.60

CC(=O)ON(C)/C=C\C(=O)c1ccc(OCc2ccccc2)cc1
pIC50 [1]: < 4.60

O=C1CCN(c2ccccc2)N1 [PHENIDONE]
ID50 [10]: 0.48 µM | ID50 (Crotalus adamanteus [11]): > 1000 µM | ID50 [5]: 6.9 µM | ID50 (Homo sapiens [12]): >30 µM

CSc1ccc(C(=O)/C(=C\N(C)O)c2ccc(F)cc2)cc1
pIC50 [1]: < 4.60

O=C(/C=C\N(O)Cc1ccc(-c2ccccc2)cc1)C1CC1
pIC50 [1]: 5.92 | pIC50 [2]: < 5.00

CC(=O)ON(/C=C\C(=O)C(C)(C)C)Cc1ccccc1
pIC50 [1]: < 4.60

CC(=O)ON(/C=C\C(=O)c1ccc(Cl)cc1)Cc1ccccc1
pIC50 [1]: < 4.60 | pIC50 [2]: < 5.00

CN(O)/C=C\C(=O)c1cc(C(F)(F)F)cc(C(F)(F)F)c1
pIC50 [1]: 6.04

CN(O)/C=C\C(=O)c1ccc(F)cc1
pIC50 [1]: 5.30 | pIC50 [2]: 5.26

CCCCCCCCCCN(O)/C=C\C(=O)c1ccc(F)cc1
pIC50 [1]: 4.89

C/C(=C/C(=O)c1ccc(F)cc1)N(O)Cc1ccccc1
pIC50 [1]: 6.60

O=C(/C=C\N(O)Cc1ccc2ccccc2c1)C1CC1
pIC50 [1]: 5.82 | pIC50 [2]: 5.00

O=C(/C=C\N(O)Cc1ccc2ccccc2c1)c1ccc(F)cc1
pIC50 [1]: 6.40 | pIC50 [2]: 5.11
